From ChEMBL document CHEMBL1124975 (J Med Chem, 1990)
Blank lines part the entries; values can stand above or below the molecule they belong to.

How the values were obtained:
[1] = (§1) Binding affinity towards 5-hydroxytryptamine 3 receptor by displacement of [3H]2 in Neuroblastoma-Glioma NG-108-15 cells
[2] = molecular target: T1, 5-hydroxytryptamine receptor 1A (Mus musculus, UniProt Q64264); experiment: Binding affinity for 5-hydroxytryptamine 1A receptor was determined by using [3H]8-OH-DPAT as radioligand
T1 sequence (Q64264 whole entry): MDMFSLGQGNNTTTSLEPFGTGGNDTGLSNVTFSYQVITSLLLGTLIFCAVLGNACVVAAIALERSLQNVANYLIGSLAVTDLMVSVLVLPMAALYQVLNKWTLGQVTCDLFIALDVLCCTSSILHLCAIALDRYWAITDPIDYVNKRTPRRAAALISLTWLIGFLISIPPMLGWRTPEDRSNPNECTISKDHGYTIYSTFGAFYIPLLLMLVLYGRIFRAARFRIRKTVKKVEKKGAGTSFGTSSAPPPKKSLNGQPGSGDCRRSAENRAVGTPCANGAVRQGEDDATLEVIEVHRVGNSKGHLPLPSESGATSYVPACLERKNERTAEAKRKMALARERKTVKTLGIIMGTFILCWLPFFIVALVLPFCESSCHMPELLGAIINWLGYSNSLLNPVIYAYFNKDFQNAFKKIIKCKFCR

[3] = molecular target: 5-hydroxytryptamine receptor 3A; experiment: as §1
[4] = molecular target: GABA-A receptor; anion channel; experiment: Displacement of [3H]flunitrazepam from GABA-A Benzodiazepine receptor; assay type: protein-complex assay
Mu-type opioid receptor = Mu-type opioid receptor (Homo sapiens, UniProt P35372); experiment: Binding affinity for Opioid receptor mu 1 was determined by using [3H]naloxone as radioligand
Sequence of Mu-type opioid receptor (P35372 whole entry): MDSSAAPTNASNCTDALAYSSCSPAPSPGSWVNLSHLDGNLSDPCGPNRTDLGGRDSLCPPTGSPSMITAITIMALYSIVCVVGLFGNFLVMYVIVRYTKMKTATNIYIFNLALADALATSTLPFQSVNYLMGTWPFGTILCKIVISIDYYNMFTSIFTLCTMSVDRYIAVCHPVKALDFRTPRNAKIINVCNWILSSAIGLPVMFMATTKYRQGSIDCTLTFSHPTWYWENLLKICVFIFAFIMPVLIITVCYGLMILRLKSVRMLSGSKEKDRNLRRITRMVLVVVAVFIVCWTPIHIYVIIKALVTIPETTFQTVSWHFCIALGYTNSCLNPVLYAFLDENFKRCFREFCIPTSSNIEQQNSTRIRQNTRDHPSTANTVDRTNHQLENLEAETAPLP

[5] = molecular target: 5-hydroxytryptamine receptor 1B (Rattus norvegicus) (UniProt P28564); experiment: Binding affinity for 5-hydroxytryptamine 1B receptor was determined by using [3H]5-HT as radioligand
Sequence of 5-hydroxytryptamine receptor 1B (Rattus norvegicus) (P28564 whole entry, looked up): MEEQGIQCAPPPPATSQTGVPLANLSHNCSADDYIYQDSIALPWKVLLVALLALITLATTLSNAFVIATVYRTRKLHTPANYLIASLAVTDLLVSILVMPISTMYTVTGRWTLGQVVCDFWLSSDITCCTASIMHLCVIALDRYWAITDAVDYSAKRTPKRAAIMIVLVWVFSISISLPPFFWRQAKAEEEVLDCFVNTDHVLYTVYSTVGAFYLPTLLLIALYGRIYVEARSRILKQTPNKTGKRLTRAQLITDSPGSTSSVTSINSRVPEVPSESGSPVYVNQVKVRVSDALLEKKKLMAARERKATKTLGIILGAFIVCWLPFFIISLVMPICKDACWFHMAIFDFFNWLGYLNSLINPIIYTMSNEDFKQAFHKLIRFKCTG

[6] = molecular target: Muscarinic acetylcholine receptor M3 (Rattus norvegicus, UniProt P08483); experiment: Binding affinity for Muscarinic acetylcholine receptor was determined by using [3H]QNB as radioligand
Sequence of Muscarinic acetylcholine receptor M3 (P08483 whole entry): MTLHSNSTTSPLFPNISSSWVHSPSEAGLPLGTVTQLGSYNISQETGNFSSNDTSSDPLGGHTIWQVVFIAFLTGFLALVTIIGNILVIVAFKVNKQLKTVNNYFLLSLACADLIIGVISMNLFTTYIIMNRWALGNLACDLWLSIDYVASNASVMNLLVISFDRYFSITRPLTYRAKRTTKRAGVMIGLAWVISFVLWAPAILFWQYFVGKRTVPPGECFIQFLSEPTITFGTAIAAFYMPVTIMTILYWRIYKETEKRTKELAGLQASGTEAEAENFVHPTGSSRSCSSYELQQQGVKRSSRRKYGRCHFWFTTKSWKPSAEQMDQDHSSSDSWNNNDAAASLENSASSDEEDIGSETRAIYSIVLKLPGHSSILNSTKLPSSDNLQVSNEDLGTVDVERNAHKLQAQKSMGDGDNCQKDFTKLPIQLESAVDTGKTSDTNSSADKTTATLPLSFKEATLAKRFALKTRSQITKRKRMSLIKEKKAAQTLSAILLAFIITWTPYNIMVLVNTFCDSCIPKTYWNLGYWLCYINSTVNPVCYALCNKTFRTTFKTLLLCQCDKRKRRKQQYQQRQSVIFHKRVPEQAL

[7] = molecular target: 5-hydroxytryptamine receptor 2A (Bos taurus, UniProt Q75Z89); experiment: Binding affinity for 5-hydroxytryptamine 2 receptor was determined by using [3H]ketanserin as radioligand
Sequence of 5-hydroxytryptamine receptor 2A (Q75Z89 whole entry): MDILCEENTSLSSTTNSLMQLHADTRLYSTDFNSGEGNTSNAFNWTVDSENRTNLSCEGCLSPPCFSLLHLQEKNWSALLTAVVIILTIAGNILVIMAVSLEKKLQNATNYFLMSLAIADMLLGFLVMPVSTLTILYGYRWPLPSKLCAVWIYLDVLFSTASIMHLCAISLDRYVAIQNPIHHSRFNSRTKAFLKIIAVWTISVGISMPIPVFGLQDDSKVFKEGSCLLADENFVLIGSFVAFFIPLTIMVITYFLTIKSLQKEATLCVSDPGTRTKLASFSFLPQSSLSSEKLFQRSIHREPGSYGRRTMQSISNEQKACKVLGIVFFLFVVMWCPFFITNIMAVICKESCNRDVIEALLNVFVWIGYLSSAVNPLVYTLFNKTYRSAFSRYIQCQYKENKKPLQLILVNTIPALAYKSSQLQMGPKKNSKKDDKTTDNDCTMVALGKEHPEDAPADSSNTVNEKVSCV

D(1A) dopamine receptor = D(1A) dopamine receptor (Mus musculus, UniProt Q61616); experiment: Binding affinity for Dopamine receptor D1 was determined by using [3H]SCH-23390 as radioligand
Sequence of D(1A) dopamine receptor (Q61616 whole entry): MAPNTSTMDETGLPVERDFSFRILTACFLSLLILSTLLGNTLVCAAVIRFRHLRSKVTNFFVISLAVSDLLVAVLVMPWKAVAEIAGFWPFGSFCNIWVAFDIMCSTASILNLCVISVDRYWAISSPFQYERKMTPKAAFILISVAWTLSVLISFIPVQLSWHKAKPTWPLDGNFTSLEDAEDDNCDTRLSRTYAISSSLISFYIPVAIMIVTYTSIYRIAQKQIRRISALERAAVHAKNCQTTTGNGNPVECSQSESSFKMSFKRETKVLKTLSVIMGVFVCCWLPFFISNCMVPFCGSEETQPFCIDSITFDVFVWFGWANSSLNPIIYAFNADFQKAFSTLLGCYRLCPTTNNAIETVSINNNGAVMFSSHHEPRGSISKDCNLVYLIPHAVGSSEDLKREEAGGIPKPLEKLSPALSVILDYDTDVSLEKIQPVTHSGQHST

[8] = molecular target: T2, 5-hydroxytryptamine receptor 2C (Rattus norvegicus, UniProt P08909); experiment: Binding affinity for 5-hydroxytryptamine 1C receptor was determined by using [3H]- mesulergine as radioligand
T2 sequence (P08909 whole entry): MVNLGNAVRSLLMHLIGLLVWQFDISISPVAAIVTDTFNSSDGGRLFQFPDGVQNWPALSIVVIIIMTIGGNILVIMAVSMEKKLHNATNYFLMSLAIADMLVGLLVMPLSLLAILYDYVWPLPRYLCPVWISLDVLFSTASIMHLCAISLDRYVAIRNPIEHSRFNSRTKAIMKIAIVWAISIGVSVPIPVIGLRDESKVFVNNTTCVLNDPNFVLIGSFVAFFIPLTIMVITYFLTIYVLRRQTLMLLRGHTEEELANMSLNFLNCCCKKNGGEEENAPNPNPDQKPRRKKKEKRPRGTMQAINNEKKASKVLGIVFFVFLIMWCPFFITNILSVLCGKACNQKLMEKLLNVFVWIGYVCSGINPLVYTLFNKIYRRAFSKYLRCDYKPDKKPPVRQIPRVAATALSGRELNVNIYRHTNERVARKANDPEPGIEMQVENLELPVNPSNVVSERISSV

[9] = molecular target: Beta-2 adrenergic receptor (Canis lupus familiaris, UniProt P54833); experiment: Binding affinity for Beta adrenergic receptor was determined by using [3H]dihydroalprenolol as radioligand
Sequence of Beta-2 adrenergic receptor (P54833 whole entry): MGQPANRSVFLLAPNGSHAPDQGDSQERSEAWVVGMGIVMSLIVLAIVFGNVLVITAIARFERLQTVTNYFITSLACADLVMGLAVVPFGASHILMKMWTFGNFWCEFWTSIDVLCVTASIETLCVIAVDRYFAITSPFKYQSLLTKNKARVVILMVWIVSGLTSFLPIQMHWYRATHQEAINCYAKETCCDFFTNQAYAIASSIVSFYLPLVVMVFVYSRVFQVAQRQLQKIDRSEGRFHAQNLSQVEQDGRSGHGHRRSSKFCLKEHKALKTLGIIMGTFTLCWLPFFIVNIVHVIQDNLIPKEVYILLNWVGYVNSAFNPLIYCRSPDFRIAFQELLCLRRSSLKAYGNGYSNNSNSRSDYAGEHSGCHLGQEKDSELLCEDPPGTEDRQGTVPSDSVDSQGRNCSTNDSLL

[10] = molecular target: Sigma non-opioid intracellular receptor 1 (Homo sapiens, UniProt Q99720); experiment: Binding affinity for Sigma opioid receptor was determined by using [3H](+)-3-(3-hydroxyphenyl)N-1-propyl-piperdine((+)-3-PPP) as radioligand
Sequence of Sigma non-opioid intracellular receptor 1 (Q99720 whole entry): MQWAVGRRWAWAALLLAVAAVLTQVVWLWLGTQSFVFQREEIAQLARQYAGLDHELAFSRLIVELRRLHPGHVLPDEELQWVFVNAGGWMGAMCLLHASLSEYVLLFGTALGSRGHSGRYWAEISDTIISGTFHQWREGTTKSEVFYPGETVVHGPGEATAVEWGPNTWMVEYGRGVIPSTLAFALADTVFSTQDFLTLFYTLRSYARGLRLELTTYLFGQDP

D(2) dopamine receptor = D(2) dopamine receptor (Homo sapiens, UniProt P14416); experiment: Binding affinity for Dopamine receptor D2 was determined by using [3H]spiperone as radioligand
Sequence of D(2) dopamine receptor (P14416 whole entry): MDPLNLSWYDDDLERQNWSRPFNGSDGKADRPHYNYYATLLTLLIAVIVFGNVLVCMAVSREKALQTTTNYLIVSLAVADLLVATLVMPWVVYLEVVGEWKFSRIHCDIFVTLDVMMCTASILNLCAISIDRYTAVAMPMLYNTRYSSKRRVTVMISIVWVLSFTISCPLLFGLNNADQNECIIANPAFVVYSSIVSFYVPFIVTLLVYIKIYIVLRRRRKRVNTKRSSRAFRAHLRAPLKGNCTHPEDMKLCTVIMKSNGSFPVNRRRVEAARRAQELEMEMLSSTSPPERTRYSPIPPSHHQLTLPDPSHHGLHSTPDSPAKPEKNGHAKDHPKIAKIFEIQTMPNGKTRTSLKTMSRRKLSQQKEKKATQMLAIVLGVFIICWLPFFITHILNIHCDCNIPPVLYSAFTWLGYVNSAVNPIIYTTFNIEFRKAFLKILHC

[11] = molecular target: T3, Serotonin 3 (5-HT3) receptor (Rattus norvegicus) (UniProt P35563+Q9JJ16); experiment: Serotonin receptor antagonist activity was measured as ability to block the serotonin-induced Bezold-Jarisch reflex in rats after iv administration of 2 ug/Kg; assay type: functional, organism-based
In short: (§2)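 Anaesthetic and strain not given; rats dosed iv with test compound via a right femoral vein cannula. Serotonin 100 μg kg-1 iv was given through the same route 1 min after drug. Inhibition of the serotonin-induced bradycardia (Bezold-Jarisch reflex) was scored.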

[12] = molecular target: T3, Serotonin 3 (5-HT3) receptor (Rattus norvegicus); experiment: Serotonin receptor antagonist activity was measured as ability to block the serotonin-induced Bezold-Jarisch reflex in rats after iv administration of 20 ug/Kg; assay type: functional, organism-based; in short: as §2
[13] = molecular target: T3, Serotonin 3 (5-HT3) receptor (Rattus norvegicus); experiment: Serotonin receptor antagonist activity was measured as ability to block the serotonin-induced Bezold-Jarisch reflex in rats after iv administration of 100 ug/Kg; assay type: functional, organism-based; in short: as §2
[14] = molecular target: T3, Serotonin 3 (5-HT3) receptor (Rattus norvegicus); experiment: Serotonin receptor antagonist activity was measured as ability to block the serotonin-induced Bezold-Jarisch reflex in rats after iv administration of 10 ug/Kg; assay type: functional, organism-based; settings: in the assay text read “2 ug/Kg” for “10 ug/Kg”; in short: as §2
[15] = molecular target: T3, Serotonin 3 (5-HT3) receptor (Rattus norvegicus); experiment: Serotonin receptor antagonist activity was measured as ability to block the serotonin-induced Bezold-Jarisch reflex in rats after iv administration of 5 ug/Kg; assay type: functional, organism-based; in short: as §2

SMILES: COc1cccc(-c2csc(Cc3[nH]cnc3C)n2)c1
Ki [1]: 2 nM

SMILES: COc1cccc(OC)c1-c1csc(Cc2[nH]cnc2C)n1
Ki [1]: 430 nM

Ki [2]: > 1000 nM
Ki [3]: 1.8 nM
Ki [4]: > 1000 nM
Ki (Mu-type opioid receptor): > 1000 nM
Ki [5]: > 1000 nM
Ki [6]: > 1000 nM
Ki [7]: > 1000 nM
Ki (D(1A) dopamine receptor): > 1000 nM
Ki [8]: > 1000 nM
Ki [9]: > 1000 nM
Ki [10]: > 1000 nM
Ki (D(2) dopamine receptor): > 1000 nM
SMILES: Cc1nc[nH]c1Cc1nc(-c2ccccc2)cs1

Ki [3]: 1 nM
inhibition [11]: 43%
inhibition [12]: 91.9%
SMILES: Cc1[nH]cnc1Cc1nc(-c2cccc3cccnc23)cs1

SMILES: N=C(N)NCCCOC(=O)c1c[nH]c2ccccc12
Ki [1]: 27 nM

SMILES: c1cnc2c(-c3csc(Cc4c[nH]cn4)n3)cccc2c1
Ki [1]: 0.31 nM

SMILES: COc1c(-c2csc(Cc3[nH]cnc3C)n2)ccc2ccccc12
Ki [1]: 95 nM

Ki [3]: 12 nM
SMILES: Cc1nc[nH]c1Cc1nc(-c2c[nH]c3ccccc23)cs1

inhibition [11]: 10.7%
inhibition [13]: 100%
SMILES: Cc1[nH]cnc1Cc1nc(-c2ccccc2)cs1

SMILES: COc1ccc2ccccc2c1-c1csc(Cc2[nH]cnc2C)n1
Ki [1]: 400 nM

SMILES: N=C(N)NCc1nc(-c2c[nH]c3ccccc23)cs1
Ki [1]: 3.3 nM

SMILES: Cc1[nH]cnc1Cc1nc(-c2ccccc2O)cs1
Ki [1]: 1.5 nM

SMILES: Cc1[nH]cnc1Cc1nc(-c2cccc(Br)c2)cs1
Ki [1]: 2 nM

SMILES: Cc1ccc(-c2csc(Cc3[nH]cnc3C)n2)cc1
Ki [1]: 110 nM

inhibition [14]: 77.5%
SMILES: CN1[C@@H]2CC[C@H]1C[C@@H](OC(=O)c1c[nH]c3ccccc13)C2

SMILES: CN1[C@@H]2CC[C@H]1C[C@H](OC(=O)c1ccccc1)C2
Ki [1]: 329 nM

SMILES: Cc1[nH]cnc1Cc1nc(-c2cccc(F)c2)cs1
Ki [1]: 3.7 nM

inhibition [15]: 88.5%
Ki [3]: 0.42 nM
inhibition [11]: 57.9%
inhibition [13]: 100%
SMILES: COc1ccccc1-c1csc(Cc2[nH]cnc2C)n1

SMILES: N=C(N)NCCOC(=O)c1c[nH]c2ccccc12
Ki [1]: 7.1 nM

inhibition [12]: 89.7%
SMILES: Cc1nccn1CC1CCc2c(c3ccccc3n2C)C1=O (stereo unspecified)

SMILES: Cc1[nH]cnc1Cc1nc(-c2ccccc2C(F)(F)F)cs1
Ki [1]: 61 nM

SMILES: CCOc1ccccc1-c1csc(Cc2[nH]cnc2C)n1
Ki [1]: 0.95 nM

SMILES: Cc1[nH]cnc1Cc1nc(-c2cccc(Cl)c2)cs1
Ki [1]: 0.88 nM

Ki [3]: 1.94 nM
inhibition [11]: 66.4%
SMILES: Cc1[nH]cnc1Cc1nc(-c2ccccc2F)cs1

SMILES: COc1ccccc1-c1csc(Cc2c[nH]cn2)n1
Ki [1]: 0.29 nM

SMILES: N=C(N)NCCCCOC(=O)c1c[nH]c2ccccc12
Ki [1]: 29 nM

SMILES: COc1ccc(-c2csc(Cc3[nH]cnc3C)n2)cc1
Ki [1]: 390 nM

SMILES: Cc1[nH]cnc1Cc1nc(-c2ccc(F)cc2)cs1
Ki [1]: 4.9 nM

SMILES: Cc1ccccc1-c1csc(Cc2[nH]cnc2C)n1
Ki [1]: 8.7 nM

inhibition [13]: 45.2%
SMILES: Cc1[nH]cnc1Cc1nc(-c2c[nH]c3ccccc23)cs1

SMILES: Cc1[nH]cnc1Cc1nc(-c2ccc(Br)cc2)cs1
Ki [1]: 270 nM

SMILES: c1ccc(-c2csc(Cc3c[nH]cn3)n2)cc1
Ki [1]: 1 nM

SMILES: Cc1[nH]cnc1Cc1nc(-c2ccc(Cl)cc2)cs1
Ki [1]: 34 nM
